Results of several laboratories.
Protocols differ between the studies behind these lines.
Cell line: NCI-H23
Observed: cell growth or viability

| Compound | assay | setting | measurement | value |
| --- | --- | --- | --- | --- |
| COc1ccc(C(=O)/C=C/c2cccc3ccccc23)cc1S(N)(=O)=O | SRB | 48 h | GI50 | 2.2 µM |
| CC/C(=C(\c1ccccc1)c1ccc(OCCN(C)C)cc1)c1ccccc1 | ATP luminescence | 72 h | EC90 | 18.3 µM |
| COc1ccc(C(=O)/C=C/c2ccc3c(c2)OCCO3)cc1S(N)(=O)=O | SRB | 10 µM | inhibition | 27% |
| CCCc1n(Cc2ccc3ccccc3n2)cc[n+]1Cc1ccc2ccccc2n1 | SRB |  | TGI | 15 µM |
| COc1cc(-c2ccc(-c3ccc(C(=N)N)nc3)s2)cc(OC)c1OC | SRB |  | GI50 | 6.4 µM |
| O=C1NC(=NCc2cccs2)S/C1=C\c1ccc2ncccc2c1 |  |  | IC50 | > 10 µM |
| COc1ccc(-c2ccc(-c3ccc(C(=N)N)nc3)s2)cc1Cl | SRB |  | GI50 | 1.8 µM |
| COc1ccc(C(=O)/C=C/c2c(F)cccc2Cl)cc1S(N)(=O)=O | SRB | 10 µM | inhibition | 116% |
| CCc1n(Cc2ccc3ccccc3n2)cc[n+]1Cc1ccc2ccccc2c1 | SRB |  | TGI | 3.23 µM |
| Cc1cccc(-n2ncc(Br)c(Br)c2=O)c1 | resazurin | 96 h | IC50 | 0.21 µM |
| CCCCc1n(Cc2ccc3ccccc3n2)cc[n+]1Cc1ccc2ccccc2n1 | SRB |  | TGI | 7.27 µM |
| Cc1cc(C)n(C(=S)[S][Au][PH](CCCCCC[PH]([Au][S]C(=S)n2nc(C)cc2C)(c2ccccc2)c2ccccc2)(c2ccccc2)c2ccccc2)n1 | SRB |  | GI50 | 1.54 µM |
| COc1ccc(C(=O)/C=C/c2cc3c(cc2Br)OCO3)cc1S(N)(=O)=O | SRB | 48 h | GI50 | 4.3 µM |
| O=C(/C=C/c1ccc2ncn(Cc3ccccc3)c(=O)c2c1)NO | SRB | 48 h | IC50 | 1 µM |
| COc1ccccc1/C=C/C(=O)c1ccc(OC)c(S(N)(=O)=O)c1 | SRB | 48 h | GI50 | 2.3 µM |
| O=C(/C=C/c1ccc2ncn(CCCl)c(=O)c2c1)NO | SRB | 48 h | IC50 | 3.2 µM |
| CCc1n(Cc2ccc3ccccc3n2)cc[n+]1Cc1ccc2ccccc2n1 | SRB |  | TGI | 8.66 µM |
